From ChEMBL document CHEMBL2202955, “Identification of Potent, Selective, Cell-Active Inhibitors of the Histone Lysine Methyltransferase EZH2” (ACS Med Chem Lett, 2012)
Calls of active or inactive are those of the source. The calls are words filed in the database; no cut-off is given here.

Key:
[1] = molecular target: T1, Histone-lysine N-methyltransferase SUV39H1 (Homo sapiens, UniProt O43463); experiment: Inhibition of SUV39H1 using histone H3 as substrate preincubated for 10 mins followed by addition of [3H]SAM and incubated for 60 mins
T1 sequence (O43463 whole entry): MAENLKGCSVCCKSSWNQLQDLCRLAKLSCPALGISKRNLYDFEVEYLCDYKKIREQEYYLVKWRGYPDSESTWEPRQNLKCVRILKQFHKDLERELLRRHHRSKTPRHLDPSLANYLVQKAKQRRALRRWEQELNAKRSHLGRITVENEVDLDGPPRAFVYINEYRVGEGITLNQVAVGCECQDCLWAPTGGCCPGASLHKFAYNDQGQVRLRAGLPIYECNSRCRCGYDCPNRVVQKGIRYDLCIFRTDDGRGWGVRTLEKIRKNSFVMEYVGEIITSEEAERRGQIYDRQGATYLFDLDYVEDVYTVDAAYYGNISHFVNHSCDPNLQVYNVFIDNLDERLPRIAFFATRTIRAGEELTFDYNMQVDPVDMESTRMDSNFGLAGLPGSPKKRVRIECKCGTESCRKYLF
Outline: (§1)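 Panel of methyltransferases tested for selectivity. […] Values are the mean of at least two independent replicates.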

[2] = molecular target: T2, Histone-lysine N-methyltransferase SETD7 (Homo sapiens, UniProt Q8WTS6); experiment: Inhibition of SET7 using histone H3 as substrate preincubated for 10 mins followed by addition of [3H]SAM and incubated for 60 mins; outline: as §1
T2 sequence (Q8WTS6 whole entry): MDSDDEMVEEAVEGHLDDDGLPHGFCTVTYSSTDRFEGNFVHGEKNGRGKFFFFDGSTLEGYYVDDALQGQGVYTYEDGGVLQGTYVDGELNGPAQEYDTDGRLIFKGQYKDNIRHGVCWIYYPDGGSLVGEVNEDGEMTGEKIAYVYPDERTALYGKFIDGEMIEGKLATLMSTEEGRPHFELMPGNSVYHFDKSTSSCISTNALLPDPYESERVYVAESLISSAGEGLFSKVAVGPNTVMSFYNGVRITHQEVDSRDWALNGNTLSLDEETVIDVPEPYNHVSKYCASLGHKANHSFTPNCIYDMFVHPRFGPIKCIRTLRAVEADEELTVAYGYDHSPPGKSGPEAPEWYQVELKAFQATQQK

[3] = molecular target: Histone-lysine N-methyltransferase 2D (Homo sapiens, UniProt O14686); experiment: Inhibition of MLL2 using core histone as substrate preincubated for 10 mins followed by addition of [3H]SAM and incubated for 60 mins; outline: as §1
[4] = molecular target: EZH1/SUZ12/EED/AEBP2/RBBP4 complex; experiment: Inhibition of PRC2 complex of EZH1, EED, SUZ12, AEBP2 and RbAp48 using histone H3 peptide (21 to 44) as substrate and [3H]SAM after 1 hr by SPA; format: protein-complex assay; outline: as §1
[5] = molecular target: DNA (cytosine-5)-methyltransferase 3B (Mus musculus, UniProt O88509); experiment: Inhibition of mouse DNMT3b1 using lambda DNA as substrate preincubated for 10 mins followed by addition of [3H]SAM and incubated for 60 mins; outline: as §1
[6] = molecular target: EZH2/SUZ12/EED/RBBP7/RBBP4; experiment: Inhibition of PRC2 complex of FLAG-EZH2, EED, SUZ12, AEBP2 and RbAp48 using histone H3 peptide (21 to 44) as substrate and [3H]SAM after 30 mins; format: protein-complex assay; conditions: read-out: Ki(app)
[7] = molecular target: Protein arginine N-methyltransferase 1 (Homo sapiens, UniProt Q99873); experiment: Inhibition of PRMT1 using histone H4 as substrate preincubated for 10 mins followed by addition of [3H]SAM and incubated for 60 mins; outline: as §1
[8] = molecular target: Histone-lysine N-methyltransferase, H3 lysine-79 specific (Homo sapiens, UniProt Q8TEK3); experiment: Inhibition of DOT1L using core histone as substrate preincubated for 10 mins followed by addition of [3H]SAM and incubated for 60 mins; outline: as §1
[9] = molecular target: Histone-lysine N-methyltransferase 2C (Homo sapiens, UniProt Q8NEZ4); experiment: Inhibition of MLL3 using core histone as substrate preincubated for 10 mins followed by addition of [3H]SAM and incubated for 60 mins; outline: as §1
[10] = molecular target: Protein arginine N-methyltransferase 5 (Homo sapiens, UniProt O14744); experiment: Inhibition of PRMT5 using histone H3 as substrate preincubated for 10 mins followed by addition of [3H]SAM and incubated for 60 mins; outline: as §1
[11] = molecular target: Protein arginine N-methyltransferase 3 (Homo sapiens, UniProt O60678); experiment: Inhibition of PRMT3 using histone H3 as substrate preincubated for 10 mins followed by addition of [3H]SAM and incubated for 60 mins; outline: as §1
[12] = molecular target: Histone-lysine N-methyltransferase 2A (Homo sapiens, UniProt Q03164); experiment: Inhibition of MLL1 using core histone as substrate preincubated for 10 mins followed by addition of [3H]SAM and incubated for 60 mins; outline: as §1
[13] = molecular target: Histone-lysine N-methyltransferase SUV39H2 (Homo sapiens, UniProt Q9H5I1); experiment: Inhibition of SUV39H2 using histone H3 as substrate preincubated for 10 mins followed by addition of [3H]SAM and incubated for 60 mins; outline: as §1
[14] = molecular target: Histone-lysine N-methyltransferase 2B (Homo sapiens, UniProt Q9UMN6); experiment: Inhibition of MLL4 using core histone as substrate preincubated for 10 mins followed by addition of [3H]SAM and incubated for 60 mins; outline: as §1
[15] = molecular target: DNA (cytosine-5)-methyltransferase 3A (Homo sapiens, UniProt Q9Y6K1); experiment: Inhibition of DNMT3a using lambda DNA as substrate preincubated for 10 mins followed by addition of [3H]SAM and incubated for 60 mins; outline: as §1
[16] = molecular target: T3, Histone-lysine N-methyltransferase EZH2 (Homo sapiens, UniProt Q15910); experiment: Inhibition of EZH2-mediated proliferation of human ZR-75-1 cells after 6 days by chemiluminescence analysis; format: cell-based
[17] = molecular target: T3, Histone-lysine N-methyltransferase EZH2; experiment: Inhibition of EZH2-mediated proliferation of human PC3 cells after 6 days by chemiluminescence analysis; format: cell-based; conditions: PC-3
[18] = molecular target: T3, Histone-lysine N-methyltransferase EZH2; experiment: Inhibition of EZH2-mediated proliferation of human SKBR3 cells after 6 days by chemiluminescence analysis; format: cell-based; conditions: SK-BR-3
[19] = molecular target: T3, Histone-lysine N-methyltransferase EZH2; experiment: Inhibition of EZH2-mediated proliferation of human DU145 cells after 6 days by chemiluminescence analysis; format: cell-based; conditions: DU-145
[20] = molecular target: T3, Histone-lysine N-methyltransferase EZH2; experiment: Inhibition of EZH2-mediated nuclear H3K27 methylation in human HCC1806 cells at >1000 nM after 72 hrs by immunofluorescence analysis; format: cell-based
Outline: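 HCC1806 breast cancer cells were exposed to compound for 72 h. Nuclear H3K27me3 was quantified by an immunofluorescence imaging assay and normalized to total H3. […] Values are the mean of at least three independent replicates.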

[21] = molecular target: T3, Histone-lysine N-methyltransferase EZH2; experiment: Inhibition of EZH2-mediated proliferation of human […] cells after 6 days by chemiluminescence analysis; format: cell-based

Sequence of Histone-lysine N-methyltransferase SUV39H2 (Q9H5I1 whole entry): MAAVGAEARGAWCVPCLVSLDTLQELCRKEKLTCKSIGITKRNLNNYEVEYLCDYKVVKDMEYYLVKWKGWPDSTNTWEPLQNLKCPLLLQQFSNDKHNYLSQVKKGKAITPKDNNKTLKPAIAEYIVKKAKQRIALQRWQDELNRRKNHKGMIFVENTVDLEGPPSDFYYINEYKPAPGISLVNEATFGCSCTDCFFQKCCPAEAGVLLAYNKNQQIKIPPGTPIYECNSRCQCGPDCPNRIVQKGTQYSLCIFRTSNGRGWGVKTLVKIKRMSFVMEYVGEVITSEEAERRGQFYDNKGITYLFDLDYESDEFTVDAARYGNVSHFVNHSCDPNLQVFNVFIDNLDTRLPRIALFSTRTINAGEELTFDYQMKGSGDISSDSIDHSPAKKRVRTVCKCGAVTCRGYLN
T3 sequence (Q15910 whole entry, looked up): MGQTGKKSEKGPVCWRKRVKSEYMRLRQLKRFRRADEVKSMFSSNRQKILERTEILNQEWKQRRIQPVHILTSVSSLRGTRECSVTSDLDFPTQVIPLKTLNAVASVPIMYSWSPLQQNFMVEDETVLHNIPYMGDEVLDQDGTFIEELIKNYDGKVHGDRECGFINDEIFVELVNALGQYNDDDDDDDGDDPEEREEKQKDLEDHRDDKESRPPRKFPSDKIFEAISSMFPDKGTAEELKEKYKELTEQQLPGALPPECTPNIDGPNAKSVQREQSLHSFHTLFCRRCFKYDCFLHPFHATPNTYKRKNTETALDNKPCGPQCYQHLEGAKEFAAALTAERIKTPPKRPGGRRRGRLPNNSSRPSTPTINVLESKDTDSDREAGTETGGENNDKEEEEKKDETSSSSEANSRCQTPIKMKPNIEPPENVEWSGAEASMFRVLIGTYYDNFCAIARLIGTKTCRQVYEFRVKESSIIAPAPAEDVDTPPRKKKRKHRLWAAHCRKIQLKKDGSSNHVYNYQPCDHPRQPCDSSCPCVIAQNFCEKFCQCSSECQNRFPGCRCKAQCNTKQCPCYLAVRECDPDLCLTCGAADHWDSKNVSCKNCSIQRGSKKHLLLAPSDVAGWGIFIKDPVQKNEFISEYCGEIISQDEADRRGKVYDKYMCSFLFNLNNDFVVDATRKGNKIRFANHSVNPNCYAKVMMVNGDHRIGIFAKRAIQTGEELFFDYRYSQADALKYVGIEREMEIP
Sequence of Histone-lysine N-methyltransferase, H3 lysine-79 specific (Q8TEK3 whole entry): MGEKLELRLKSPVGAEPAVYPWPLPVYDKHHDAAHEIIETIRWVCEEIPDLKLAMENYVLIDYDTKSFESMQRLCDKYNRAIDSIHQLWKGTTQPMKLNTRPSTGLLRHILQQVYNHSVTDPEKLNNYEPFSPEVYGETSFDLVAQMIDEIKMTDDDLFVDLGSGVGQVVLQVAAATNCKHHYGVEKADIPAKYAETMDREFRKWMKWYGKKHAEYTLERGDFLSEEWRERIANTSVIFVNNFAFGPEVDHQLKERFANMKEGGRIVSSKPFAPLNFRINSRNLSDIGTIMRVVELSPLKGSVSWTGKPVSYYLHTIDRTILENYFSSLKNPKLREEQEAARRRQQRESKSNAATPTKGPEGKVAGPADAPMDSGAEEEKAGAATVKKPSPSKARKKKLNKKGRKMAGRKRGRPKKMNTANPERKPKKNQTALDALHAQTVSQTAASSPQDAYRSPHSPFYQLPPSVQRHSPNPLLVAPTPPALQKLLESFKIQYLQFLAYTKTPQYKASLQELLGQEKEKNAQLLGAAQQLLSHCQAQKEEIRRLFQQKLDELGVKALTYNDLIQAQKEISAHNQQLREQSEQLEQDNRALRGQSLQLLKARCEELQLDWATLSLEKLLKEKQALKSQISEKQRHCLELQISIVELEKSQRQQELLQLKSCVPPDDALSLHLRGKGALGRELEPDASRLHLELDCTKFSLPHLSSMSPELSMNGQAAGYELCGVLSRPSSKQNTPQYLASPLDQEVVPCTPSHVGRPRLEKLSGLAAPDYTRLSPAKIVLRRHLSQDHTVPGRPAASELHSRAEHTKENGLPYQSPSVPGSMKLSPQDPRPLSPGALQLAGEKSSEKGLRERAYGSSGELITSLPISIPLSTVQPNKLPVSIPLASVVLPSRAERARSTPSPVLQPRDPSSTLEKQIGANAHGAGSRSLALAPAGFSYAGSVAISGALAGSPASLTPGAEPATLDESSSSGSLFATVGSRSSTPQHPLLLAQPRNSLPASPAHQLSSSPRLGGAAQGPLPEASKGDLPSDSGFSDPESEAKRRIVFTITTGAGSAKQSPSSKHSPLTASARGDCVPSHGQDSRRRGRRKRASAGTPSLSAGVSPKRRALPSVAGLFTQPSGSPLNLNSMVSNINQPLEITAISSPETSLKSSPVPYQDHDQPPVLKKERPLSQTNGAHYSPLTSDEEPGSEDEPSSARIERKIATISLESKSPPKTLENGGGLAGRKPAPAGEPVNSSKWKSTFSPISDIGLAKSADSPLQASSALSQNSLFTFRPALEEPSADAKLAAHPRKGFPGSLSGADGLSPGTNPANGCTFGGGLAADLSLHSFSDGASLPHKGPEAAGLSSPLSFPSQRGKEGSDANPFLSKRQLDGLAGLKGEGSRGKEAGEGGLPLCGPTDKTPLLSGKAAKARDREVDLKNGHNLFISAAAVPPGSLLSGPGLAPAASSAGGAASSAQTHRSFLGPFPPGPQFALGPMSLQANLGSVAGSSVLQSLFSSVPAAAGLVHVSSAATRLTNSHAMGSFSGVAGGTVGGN
Sequence of Protein arginine N-methyltransferase 3 (O60678 whole entry): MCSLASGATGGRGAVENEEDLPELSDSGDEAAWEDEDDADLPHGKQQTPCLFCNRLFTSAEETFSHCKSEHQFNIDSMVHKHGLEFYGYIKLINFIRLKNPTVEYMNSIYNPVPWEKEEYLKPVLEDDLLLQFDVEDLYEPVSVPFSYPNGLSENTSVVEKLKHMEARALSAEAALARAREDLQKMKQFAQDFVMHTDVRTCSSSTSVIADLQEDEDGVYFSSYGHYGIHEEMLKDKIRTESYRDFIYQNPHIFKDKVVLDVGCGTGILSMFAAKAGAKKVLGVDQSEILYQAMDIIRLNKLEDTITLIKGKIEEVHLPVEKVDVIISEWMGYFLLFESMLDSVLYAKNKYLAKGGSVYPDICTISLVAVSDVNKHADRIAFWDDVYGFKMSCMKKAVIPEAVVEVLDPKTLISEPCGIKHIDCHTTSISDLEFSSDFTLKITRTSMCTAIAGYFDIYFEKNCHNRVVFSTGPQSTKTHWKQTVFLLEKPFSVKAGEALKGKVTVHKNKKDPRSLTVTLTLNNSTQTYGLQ
Sequence of Protein arginine N-methyltransferase 1 (Q99873 whole entry): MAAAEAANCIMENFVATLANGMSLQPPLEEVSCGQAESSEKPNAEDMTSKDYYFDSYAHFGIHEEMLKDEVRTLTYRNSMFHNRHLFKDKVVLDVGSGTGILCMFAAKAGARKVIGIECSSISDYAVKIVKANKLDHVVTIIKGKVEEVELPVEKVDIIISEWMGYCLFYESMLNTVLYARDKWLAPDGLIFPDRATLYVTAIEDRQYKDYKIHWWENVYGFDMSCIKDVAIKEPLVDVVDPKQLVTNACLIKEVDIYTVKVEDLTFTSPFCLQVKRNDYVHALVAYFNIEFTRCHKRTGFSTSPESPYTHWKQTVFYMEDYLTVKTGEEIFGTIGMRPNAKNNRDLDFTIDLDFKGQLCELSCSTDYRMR
Sequence of Protein arginine N-methyltransferase 5 (O14744 whole entry): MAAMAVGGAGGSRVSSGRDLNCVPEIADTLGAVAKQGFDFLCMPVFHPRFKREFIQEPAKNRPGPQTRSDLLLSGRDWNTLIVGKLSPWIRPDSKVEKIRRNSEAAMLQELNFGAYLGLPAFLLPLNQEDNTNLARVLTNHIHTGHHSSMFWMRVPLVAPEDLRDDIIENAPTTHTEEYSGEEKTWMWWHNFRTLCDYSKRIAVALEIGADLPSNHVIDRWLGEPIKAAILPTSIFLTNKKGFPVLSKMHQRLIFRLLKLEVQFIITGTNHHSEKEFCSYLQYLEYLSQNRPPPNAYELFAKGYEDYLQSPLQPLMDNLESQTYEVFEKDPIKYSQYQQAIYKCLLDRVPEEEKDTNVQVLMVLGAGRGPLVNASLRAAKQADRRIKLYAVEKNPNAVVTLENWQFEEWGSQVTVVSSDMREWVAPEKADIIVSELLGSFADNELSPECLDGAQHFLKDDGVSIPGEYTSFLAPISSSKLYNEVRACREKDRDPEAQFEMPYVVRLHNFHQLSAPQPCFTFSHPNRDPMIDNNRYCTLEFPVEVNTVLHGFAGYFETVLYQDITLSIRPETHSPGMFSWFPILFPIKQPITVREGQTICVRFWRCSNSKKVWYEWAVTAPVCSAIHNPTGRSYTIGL

| SMILES | IC50 [1] [µM] | IC50 [2] [µM] | IC50 [4] [µM] | IC50 [5] [µM] | Ki [6] [µM] | IC50 [7] [µM] | IC50 [8] [µM] | IC50 [10] [µM] | IC50 [11] [µM] | IC50 [13] [µM] | IC50 [15] [µM] | also measured |
| --- | --- | --- | --- | --- | --- | --- | --- | --- | --- | --- | --- | --- |
| CCCc1cc(C)[nH]c(=O)c1CNC(=O)c1cc(-c2ccnc(N3CCN(C)CC3)c2)cc2c1cnn2C(C)C | > 100 | 63 | 0.24 | > 100 | 0.0012 | > 100 | > 100 | > 100 | 74 | 123 | > 100 | IC50 [3]: > 100 µM; IC50 [9]: > 100 µM; IC50 [12]: > 100 µM; IC50 [14]: > 100 µM |
| CCCc1cc(C)[nH]c(=O)c1CNC(=O)c1cc(-c2ccc(N3CCN(C)CC3)nc2)cc2c1cnn2C(C)C | > 100 | 49 | 0.1 | > 100 | 0.0006 | > 100 | > 100 | > 100 | 54 | > 100 | > 100 | – |
| Cc1cc(C)c(CNC(=O)c2cc(-c3ccc(N4CCN(C)CC4)nc3)cc3c2cnn3C(C)C)c(=O)[nH]1 | > 100 | 214 | 2.5 | > 100 | 0.0079 | > 100 | > 100 | > 100 | > 100 | > 100 | > 100 | inhibition [16]: Active; inhibition [17]: Active; inhibition [18]: Active; inhibition [19]: Active; inhibition [20]: > 90%; inhibition [21]: Active |
